Experimental data gathered from unrelated publications.
Lines come from different studies, so protocols differ.

SMILES | assay | test system | conditions | quantity | value
COc1cc(C(=O)N2CC[C@@H](O)[C@@H](N)C2)cc2nc(-c3cc4ccccc4n3CC3CC3)n(C)c12 | HPLC | – | pH 7.4 | chromatographic logD | 3.7
O=C(O)CN1CCC(Oc2ccc([C@H]3CC[C@]4(CC3)OOC3(O4)C4CC5CC(C4)CC3C5)cc2)CC1 (stereo partly drawn) | HPLC | – | pH 7.4 | chromatographic logD | 3 to 3.3
Cc1c(C(=O)NN2CCCCC2)nc(-c2ccc(Cl)cc2Cl)n1-c1ccc(OCCCF)cc1 | shake flask | aqueous buffer | pH 7.4 | logD | 5.3
C=CC1=C(C)C2=Cc3c(C=C)c(C)c4[n]3[Fe]([Cl])[n]3c(c(C)c(CCC(=O)O)c3=CC3=NC(=C4)C(C)=C3CCC(=O)O)=CC1=N2 | shake flask | aqueous buffer | pH 9 | logD | 0.463
Clc1ccc(COc2cc(OC[C@@H]3CCCN3)cnc2Cl)cn1 | shake flask | aqueous buffer | pH 7.4 | logD | 1.9
O=c1c(O)c(NCc2ccccc2)c1=O | shake flask | aqueous buffer | 1 h, pH 7.4 | logD | -1.4
Cc1c(C(=O)NN2CCCCC2)nc(-c2ccc(Cl)cc2Cl)n1-c1ccc(OCCCC(F)(F)F)cc1 | shake flask | aqueous buffer | pH 7.4 | logD | > 5.5
CC(C)C[C@@H]1NC(=O)[C@@H]2CSSC[C@@H](C(=O)NCC(N)=O)NC(=O)[C@H](Cc3ccccc3)NC(=O)CNC(=O)[C@H](CC(N)=O)NC(=O)[C@@H]3CCCN3C(=O)CNC(=O)[C@@H]3CSSC[C@H](NC(=O)[C@H](CO)NC(=O)[C@H]([C@@H](C)O)NC(=O)[C@@H]4CCCN4C(=O)[C@H](C)NC(=O)[C@H](Cc4c[nH]c5ccccc45)NC(=O)[C@H](CC(=O)O)NC(=O)CNC(=O)[C@H](CCCNC(=N)N)NC(=O)CNC(=O)[C@H](CCC(N)=O)NC(=O)[C@@H]4CCCN4C(=O)[C@@H](NC(=O)CNC(=O)c4ccc(F)cc4)CSSC[C@H](NC(=O)CNC(=O)[C@H](C)NC1=O)C(=O)N[C@@H](C(C)C)C(=O)N3)C(=O)N[C@@H](CO)C(=O)N[C@@H](CCC(N)=O)C(=O)N[C@@H](CC(=O)O)C(=O)N[C@@H](CO)C(=O)N[C@@H](CC(=O)O)C(=O)N2 | shake flask | PBS | pH 7.4 | logD | -1.68
CN1CCC[C@H]1COc1cnc(Cl)c(OCc2ccc(Cl)nc2)c1 | shake flask | aqueous buffer | pH 7.4 | logD | 2.2
